Converted amounts (≈) assume the structure as drawn. The source made the active and inactive calls. The rule behind the calls is not given here. Where a SMILES comes first, the peptide text is derived from it.
Columns and labels:
Staphylococcus aureus [1] = assay: Antibacterial activity against clinical isolate Staphylococcus aureus by microdilution method; type: functional
How it was run: (§1)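 Strains subcultured at least twice on sheep blood agar and incubated 24 h before testing; inoculum made by direct suspension in saline to 0.5 McFarland turbidity. MIC determined by broth microdilution in Mueller–Hinton broth following CLSI guidelines; gentamicin run as control antibiotic.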

Staphylococcus aureus [2] = assay: Antibacterial activity against Staphylococcus aureus ATCC 29213 by microdilution method; type: functional; how it was run: as §1
Escherichia coli [3] = assay: Antibacterial activity against clinical isolate Escherichia coli by microdilution method; type: functional; how it was run: as §1
Enterococcus faecalis [4] = assay: Antibacterial activity against Enterococcus faecalis ATCC 29212 by microdilution method; type: functional; how it was run: as §1
Streptococcus pyogenes = assay: Antibacterial activity against clinical isolate Streptococcus pyogenes by microdilution method; type: functional
How it was run: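 S. pyogenes isolate subcultured twice on sheep blood agar, incubated 24 h, suspended in saline to 0.5 McFarland. MIC by CLSI broth microdilution in Mueller–Hinton broth supplemented with 5% lysed horse blood; gentamicin control.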

Enterococcus faecalis [5] = assay: Antibacterial activity against clinical isolate Enterococcus faecalis by microdilution method; type: functional; how it was run: as §1
Pseudomonas aeruginosa [6] = assay: Antibacterial activity against Pseudomonas aeruginosa ATCC 27853 by microdilution method; type: functional; how it was run: as §1
Klebsiella pneumoniae = assay: Antibacterial activity against clinical isolate Klebsiella pneumoniae by microdilution method; type: functional; how it was run: as §1
Pseudomonas aeruginosa [7] = assay: Antibacterial activity against clinical isolate Pseudomonas aeruginosa by microdilution method; type: functional; how it was run: as §1
Acinetobacter baumannii = assay: Antibacterial activity against clinical isolate Acinetobacter baumannii by microdilution method; type: functional
How it was run: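 A. baumannii clinical isolate subcultured at least twice on sheep blood agar, 24 h incubation before testing; saline suspension adjusted to 0.5 McFarland. Broth microdilution MIC in Mueller–Hinton broth per CLSI; gentamicin as control antibiotic.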

Escherichia coli [8] = assay: Antibacterial activity against Escherichia coli ATCC 25922 by microdilution method; type: functional; how it was run: as §1
THP-1 [9] = assay: Cytotoxicity against human THP1 cells after 24 hrs by cell titer blue dye assay; type: functional, cell-based
How it was run: (§2)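 Tumor cells cultured in DMEM with 10% FBS, 37 °C, 5% CO2, kept at 10^5–10^6 cells/mL. About 60 000 cells mixed with 2-fold serial peptide dilutions (final 0.1–100 μM) in DMEM with 2% FBS for 30 min at 37 °C. About 10 000 treated cells per well then got Cell Titer Blue; fluorescence (ex 530, em 590 nm) read 4 and 24 h after dye addition. Viability relative to medium-only controls; triplicate.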

[10] = Cytotoxicity against human 1BR3G cells assessed as reduction of cell viability at 100 uM after 4 hrs by cell titer blue dye assay; type: cell-based
How it was run: (§3)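 1BR3G human fibroblasts grown in DMEM with 10% FBS at 37 °C, 5% CO2; 5000 cells/well seeded for 24 h, then medium swapped for DMEM with 2% FBS holding 2-fold serial peptide dilutions (final 0.1–100 μM). After 30 min, Cell Titer Blue added; fluorescence (ex 530, em 590 nm) read 4 and 24 h after dye addition. Viability relative to 2% FBS medium-only controls; triplicate.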

THP-1 [11] = assay: Cytotoxicity against human THP1 cells after 4 hrs by cell titer blue dye assay; type: functional, cell-based; settings: for IC50: THP-1, 4 h; how it was run: as §2
[12] = Metabolic stability in human serum assessed as compound remaining at 1 mM after 24 hrs by LC-MS analysis; type: ADME, cell-free; settings: read-out: Stability
How it was run: (§4)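 Human serum combined with equal volume of 1 mM aqueous peptide stock, incubated 24 h at 37 °C with gentle swirling. Aliquots taken at 0, 1, 5, 10, 30, 120, 360 and 1440 min, quenched with 15% trichloroacetic acid for 30 min at 4 °C, and centrifuged to remove serum proteins. Remaining peptide followed by LC-MS.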

[13] = Cytotoxicity against human HeLaS3 cells after 4 hrs by cell titer blue dye assay; type: functional, cell-based; settings: HeLa S3, 4 h; how it was run: as §2
HeLa S3 = assay: Cytotoxicity against human HeLaS3 cells after 24 hrs by cell titer blue dye assay; type: functional, cell-based; how it was run: as §2
U-937 [14] = assay: Cytotoxicity against human U937 cells after 24 hrs by cell titer blue dye assay; type: functional, cell-based; how it was run: as §2
U-937 [15] = assay: Cytotoxicity against human U937 cells after 4 hrs by cell titer blue dye assay; type: functional, cell-based; settings: for IC50: U-937, 4 h; how it was run: as §2
[16] = Cytotoxicity against human 1BR3G cells assessed as reduction of cell viability at 100 uM after 24 hrs by cell titer blue dye assay; type: cell-based; how it was run: as §3
[17] = Half life in human serum at 1 mM incubated for 24 hrs by LC-MS analysis; type: ADME, cell-free; how it was run: as §4
[18] = Toxicity in human erythrocytes assessed as induction of hemolysis up to 400 uM incubated for 30 mins by microplate reader assay; type: cell-based, Erythrocyte; settings: read-out: Activity
How it was run: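 Fresh human blood collected in EDTA; erythrocytes washed three times in PBS. Mixed 1:1 with 2-fold serial peptide dilutions to final 4% (v/v) cells and 0.1–400 μM peptide. Incubated 30 min at 37 °C with gentle agitation, then centrifuged; supernatant A540 measured. Percent hemolysis scaled between untreated cells and 1% Triton X-100; triplicate.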

HL-60 [19] = assay: Cytotoxicity against human HL60 cells after 4 hrs by cell titer blue dye assay; type: functional, cell-based
How it was run: (§5)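 Suspension cells (~60 000) were mixed with 2-fold peptide dilutions (0.1–100 μM final) in DMEM/2% FBS, 30 min at 37 °C, 5% CO2. ~10 000 cells per well then received Cell Titer Blue. Resorufin fluorescence (ex 530/em 590 nm) was read at 4 and 24 h; viability relative to medium-only controls; triplicate.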

[20] = Toxicity in human erythrocytes assessed as induction of hemolysis at 100 uM incubated for 30 mins by microplate reader assay; type: cell-based, Erythrocyte; settings: read-out: Activity
How it was run: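 Fresh human blood erythrocytes, PBS-washed, were incubated as a 4% (v/v) final suspension with peptide (0.1–400 μM final) for 30 min at 37 °C with gentle agitation. After centrifugation, hemoglobin in the supernatant was read at A540. Percent hemolysis was calculated against 1% Triton X-100 (positive) and untreated cells; triplicate.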

Jurkat E6.1 [21] = assay: Cytotoxicity against human Jurkat E6-1 cells after 4 hrs by cell titer blue dye assay; type: functional, cell-based; how it was run: as §5
[22] = Cytotoxicity against human 1BR3G cells after 4 hrs by cell titer blue dye assay; type: cell-based
How it was run: (§6)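 1BR3G fibroblasts grown in DMEM/10% FBS, seeded 5000 cells/well, incubated 24 h at 37 °C, then medium swapped for 2% FBS medium with 2-fold peptide dilutions (0.1–100 μM final). After 30 min, Cell Titer Blue dye was added; fluorescence (ex 530/em 590 nm) read 4 and 24 h later. Viability relative to untreated medium controls; triplicate.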

[23] = Cytotoxicity against human 1BR3G cells after 24 hrs by cell titer blue dye assay; type: cell-based; how it was run: as §6
Jurkat E6.1 [24] = assay: Cytotoxicity against human Jurkat E6-1 cells after 24 hrs by cell titer blue dye assay; type: functional, cell-based; how it was run: as §5
HL-60 [25] = assay: Cytotoxicity against human HL60 cells after 24 hrs by cell titer blue dye assay; type: functional, cell-based; how it was run: as §5
[26] = Drug degradation in human serum at 1 mM after 24 hrs by LC-MS analysis; type: ADME, cell-free; settings: read-out: Drug degradation; how it was run: as §4

Row | Molecule | MIC (Staphylococcus aureus [1]) [µM] | MIC (Staphylococcus aureus [2]) [µM] | MIC (Escherichia coli [3]) [µM] | MIC (Enterococcus faecalis [4]) [µM] | MIC (Streptococcus pyogenes) [µM] | MIC (Enterococcus faecalis [5]) [µM] | MIC (Pseudomonas aeruginosa [6]) [µM] | MIC (Klebsiella pneumoniae) [µM] | MIC (Pseudomonas aeruginosa [7]) [µM] | MIC (Acinetobacter baumannii) [µM] | MIC (Escherichia coli [8]) [µM] | Activity (THP-1 [9]) | Activity [10] [%] | IC50 (THP-1 [11]) [µM] | IC50 [13] [µM] | Activity (HeLa S3) | Activity (U-937 [14]) | IC50 (U-937 [15]) [µM] | half-life at 1000 µM [17] [h] | hemolysis at 0.5 h [18] [%] | also measured
1 | GENTAMICIN | 0.5 | 0.5 | 34 | 17 | 17 | 34 | 2.1 | 4.2 | 17 | 17 | 1 |  |  |  |  |  |  |  |  |  | 
2 | CC[C@H](C)[C@H](NC(=O)[C@H](CCCCN)NC(=O)[C@H](CCCCN)NC(=O)[C@H](CC(C)C)NC(=O)[C@H](CCCNC(=N)N)NC(=O)[C@H](CCCCN)NC(=O)[C@@H](N)CCCCN)C(=O)N[C@@H](Cc1ccccc1)C(=O)N[C@@H](CCCCN)C(=O)N[C@@H](CCCCN)C(=O)N1CCC[C@H]1C(=O)N[C@@H](CCSC)C(=O)N[C@H](C(=O)N[C@H](C(=O)NCC(=O)N[C@H](C(=O)N[C@H](C(=O)N[C@H](C(=O)N1CCC[C@H]1C(=O)N[C@@H](Cc1ccccc1)C(N)=O)[C@@H](C)CC)[C@H](C)O)C(C)C)[C@@H](C)CC)C(C)C | 54 (≈ 128 µg/mL) | 54 (≈ 128 µg/mL) | 3.4 (≈ 8.06 µg/mL) | 54 (≈ 128 µg/mL) | 3.4 (≈ 8.06 µg/mL) | 54 (≈ 128 µg/mL) | 27 (≈ 64 µg/mL) | 3.4 (≈ 8.06 µg/mL) | 27 (≈ 64 µg/mL) | 1.7 (≈ 4.03 µg/mL) | 0.11 (≈ 0.261 µg/mL) | Active | 20 | 25 | 1 | Active | Active | 6.25 | 12.8 | 7 | remaining at 24 h, 1000 µM [12]: 10%; Activity [16]: Non-toxic
3 | CC[C@H](C)[C@H](NC(=O)[C@H](CCCCN)NC(=O)[C@H](CCCCN)NC(=O)[C@H](CC(C)C)NC(=O)[C@H](CCCNC(=N)N)NC(=O)[C@H](CCCCN)NC(=O)[C@H](CCCCN)NC(=O)[C@@H](NC(=O)[C@H](CO)NC(=O)[C@H](CCCCN)NC(=O)[C@H](CCCCN)NC(=O)[C@@H](NC(=O)[C@H](CCCCN)NC(=O)[C@H](CCCCN)NC(=O)[C@H](Cc1ccccc1)NC(=O)[C@H](Cc1ccccc1)NC(=O)[C@H](CCCCN)NC(=O)[C@H](CCCCN)NC(=O)[C@H](Cc1ccccc1)NC(=O)[C@H](CCCNC(=N)N)NC(=O)[C@@H](N)CCCCN)C(C)C)C(C)C)C(=O)N[C@@H](Cc1ccccc1)C(=O)N[C@@H](CCCCN)C(=O)N[C@@H](CCCCN)C(=O)N1CCC[C@H]1C(=O)N[C@@H](CCSC)C(=O)N[C@H](C(=O)N[C@H](C(=O)NCC(=O)N[C@H](C(=O)N[C@H](C(=O)N[C@H](C(=O)N1CCC[C@H]1C(=O)N[C@@H](Cc1ccccc1)C(N)=O)[C@@H](C)CC)[C@H](C)O)C(C)C)[C@@H](C)CC)C(C)C | 7.7 (≈ 32 µg/mL) | 7.7 (≈ 32 µg/mL) | 3.8 (≈ 15.8 µg/mL) | 7.7 (≈ 32 µg/mL) | 3.8 (≈ 15.8 µg/mL) | 31 (≈ 129 µg/mL) | 0.24 (≈ 0.996 µg/mL) | 1.9 (≈ 7.89 µg/mL) | 3.8 (≈ 15.8 µg/mL) | 3.8 (≈ 15.8 µg/mL) | 0.06 (≈ 0.249 µg/mL) | Active |  | 1.56 | < 1 | Active | Active | < 1 | 1.18 | 33 | IC50 (HL-60 [19]; HL-60, 4 h): > 12.5 µM; hemolysis at 0.5 h, 100 µM [20]: 7%; IC50 (Jurkat E6.1 [21]; Jurkat E6.1, 4 h): > 12.5 µM; IC50 [22]: 6.25 µM; Activity [23]: Toxic; Activity (Jurkat E6.1 [24]): Active; Activity (HL-60 [25]): Active
4 | CC(C)[C@H](NC(=O)[C@H](CO)NC(=O)[C@H](CCCCN)NC(=O)[C@H](CCCCN)NC(=O)[C@@H](NC(=O)[C@H](CCCCN)NC(=O)[C@H](CCCCN)NC(=O)[C@H](Cc1ccccc1)NC(=O)[C@H](Cc1ccccc1)NC(=O)[C@H](CCCCN)NC(=O)[C@H](CCCCN)NC(=O)[C@H](Cc1ccccc1)NC(=O)[C@H](CCCNC(=N)N)NC(=O)[C@@H](N)CCCCN)C(C)C)C(N)=O (H-KRFKKFFKKVKKSV-NH2) | 71 (≈ 128 µg/mL) | 71 (≈ 128 µg/mL) | 71 (≈ 128 µg/mL) | 71 (≈ 128 µg/mL) | 36 (≈ 64.7 µg/mL) | 71 (≈ 128 µg/mL) | 71 (≈ 128 µg/mL) | 71 (≈ 128 µg/mL) | 71 (≈ 128 µg/mL) | 71 (≈ 128 µg/mL) | 71 (≈ 128 µg/mL) | inactive | 20 |  | > 10 | Active | inactive |  | 0.35 | 7 | metabolised at 24 h, 1000 µM [26]: 100%; Activity (THP-1 [11]): inactive; Activity (HL-60 [19]): inactive; Activity (Jurkat E6.1 [21]): inactive; Activity (U-937 [15]): inactive; Activity [16]: Non-toxic; Activity (Jurkat E6.1 [24]): inactive; Activity (HL-60 [25]): inactive

Source: ChEMBL document CHEMBL3632543, “Structural Dissection of Crotalicidin, a Rattlesnake Venom Cathelicidin, Retrieves a Fragment with Antimicrobial and Antitumor Activity” (J Med Chem, 2015)
